# Variants at the floor of the assay were thinned out.
# B1: tRNA (parent)
# chain: GUUCCGUUGGCGUAAUGGUAACGCGUCUCCCUCCUAAGGAGAAGACUGCGGGUUCGAGUCCCGUACGGAACG
# Variants of: B1
# Assay: yeast fitness relative to wild type (ratio to wild type); higher = fitter; tRNA-Arg(CCU), competitive growth, 37 C, YPD
# Procedure, shortened: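 A pool of Saccharomyces cerevisiae strains, each with a tRNA-Arg(CCU) gene variant at the native genomic locus, was competed in YPD at 37°C for 24 hours across six parallel replicates. The variants had been chemically synthesised at a 3% per-site mutation rate over 69 sites, and gene amplicons before and after competition were read by 100-nucleotide paired-end sequencing. Darwinian fitness relative to wild type rested on changes in genotype frequencies. Genotypes required ≥ 100 starting reads, and estimates < 0.5 were set to 0.5.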
row,Variant,yeast fitness
1,GUUCCGUUGGCGUAAUGGUAACGCGUCUCCCUCCUAAGGACAAGACUGCGGGUUCGAGUCCGGUACGGAACG,0.597
2,GUUCCGUUGGCGUAAUGGUAACGCGUCUCCCUCCUAAGGAGGAGACUGCGGGUUCGAGUCCCGUCCGGCGCG,0.577
3,GUUCCGUUGGCGUAAUGGUAACGCGUCUCCCUCCUAAGGAGGAGACUGCGGGUUCGAGUCGCGUAUGGAACG,≤ 0.5
4,GUUCCGUUGGCGUAAUGGUAACGCGUCUCCCUCCUAAGGAGCAGACUGCGGGACCGAGUCCCGAACGGAACG,≤ 0.5
5,GUUCCGUUGGCGUAAUGGUAACGCGUCUCCCUCCUAAGGAGUAGACUGCGGGUUCGAGUCCCGUAGGGAACG,0.712
6,GUUCCGUUGGCGUAAUGGUAACGCGUCUCCCUCCUAAGGAGCAGACUGCGGGUUCAAGUCCCGUACGGAACG,1.01
7,GUUCCGUUGGCGUAAUGGUAACGCGUCUCCCUCCUAAGGAGGAGACCGCGGGUUCGAGUCCAGUAUGGAACG,≤ 0.5
8,GUUCCGUUGGCGUAAUGGUAACGCGUCUCCCUCCUAAGGAGCAGCCUACGGGUUCGAGUCCCGUACGGAGCG,0.632
9,GUUCCGUUGGCGUAAUGGUAACGCGUCUCCCUCCUAAGGACAAGACUGCGGGUUCGAGUCCCGUAAGGAACG,0.621
10,GUUCCGUUGGCGUAAUGGUAACGCGUCUCCCUCCUAAGGAGUUGACUGCGGGUUCGAGUCCAGUUCGGGACG,0.567
11,GUUCCGUUGGCGUAAUGGUAACGCGUCUCCCUCCUAAGGAGUAGAUUGCGGGUUCGUGUCCCGUACGGAACG,0.538
12,GUUCCGUUGGCGUAAUGGUAACGCGUCUCCCUCCUAAGGAGGAGAGUGUGGGUUCGAGUCCCGUACGGAACG,0.744
13,GUUCCGUUGGCGUAAUGGUAACGCGUCUCCCUCCUAAGGAGGAGACUGCGGGUUCGAGUCCCGCACGGAACG,0.904
14,GUUCCGUUGGCGUAAUGGUAACGCGUCUCCCUCCUAAGGAGGAGACUGCGGGUUCGAGUCCCGAACGGAACG,0.724
15,GUUCCGUUGGCGUAAUGGUAACGCGUCUCCCUCCUAAGGAGUAGACUGCGGGUUGGAGUCCCGUACGGAACG,0.616
16,GUUCCGUUGGCGUAAUGGUAACGCGUCUCCCUCCUAAGGACAAGACUACGGGUUCGAGUCCCGUACGGAACG,0.981
17,GUUCCGUUGGCGUAAUGGUAACGCGUCUCCCUCCUAAGGAGCAGACUGCGGGAUCGAGUCCCGUACGCAACG,≤ 0.5
18,GUUCCGUUGGCGUAAUGGUAACGCGUCUCCCUCCUAAGGACAAGACUCCGGGUUCGAGUCCCGUACGGUACG,0.558
19,GUUCCGUUGGCGUAAUGGUAACGCGUCUCCCUCCUAAGGAGUAGACUGCGGGUUCGUGUCUCGUACGGAACG,≤ 0.5
20,GUUCCGUUGGCGUAAUGGUAACGCGUCUCCCUCCUAAGGACAAGACUGCGGGUACGAGUCCCGUACGGAACG,0.667
21,GUUCCGUUGGCGUAAUGGUAACGCGUCUCCCUCCUAAGGAGCAGACUCCGGGUUCGAGUCCCGUACGGAUCG,0.666
22,GUUCCGUUGGCGUAAUGGUAACGCGUCUCCCUCCUAAGGAGUAAACUGCGGGUUCGAGUCCCGUACGGAACG,1.01
23,GUUCCGUUGGCGUAAUGGUAACGCGUCUCCCUCCUAAGGAGGAGACUGCGAGUUCGAGUACCGUACGGAACG,≤ 0.5
24,GUUCCGUUGGCGUAAUGGUAACGCGUCUCCCUCCUAAGGAGGAGACUGCGGGUUCGAGUCCCGUGCGGAACG,0.735
25,GUUCCGUUGGCGUAAUGGUAACGCGUCUCCCUCCUAAGGAGGAGACUGCGGGUUCGAGUCCCGUACGCAACG,0.798

row,Variant,yeast fitness
1,GUUCCGUUGGCGUAAUGGUAACGCGUCUCCCUCCUAAGGAGGAGAGUGCGGGUUCGAGUCCCGUACGGAACG,0.886
2,GUUCCGUUGGCGUAAUGGUAACGCGUCUCCCUCCUAAGGAGGAGAAUGCGGGUUCGAGUCCCGUACGGAACG,0.908
3,GUUCCGUUGGCGUAAUGGUAACGCGUCUCCCUCCUAAGGAGGAGACUGUGGGUUCGAGUCCCGUACGGAACG,0.801
4,GUUCCGUUGGCGUAAUGGUAACGCGUCUCCCUCCUAAGGAGGAGACUACGGGUUCGAGUCCCGUACGGAACG,0.863
5,GUUCCGUUGGCGUAAUGGUAACGCGUCUCCCUCCUAAGGAGUAGACUGCGGGUUCGAGUCCCGUCCGGAACG,0.81
6,GUUCCGUUGGCGUAAUGGUAACGCGUCUCCCUCCUAAGGAGCUGACUGCGGGUUCGAGUCCCGUACCGAACG,≤ 0.5
7,GUUCCGUUGGCGUAAUGGUAACGCGUCUCCCUCCUAAGGAGUAGACUGCGGGUUCGAGUCCAGGAGGGAACG,≤ 0.5
8,GUUCCGUUGGCGUAAUGGUAACGCGUCUCCCUCCUAAGGAGGAGACUGCGGGUUCGAGUCCAGUACGGAACG,0.786
9,GUUCCGUUGGCGUAAUGGUAACGCGUCUCCCUCCUAAGGAGUAGAUUGCGGGUUCGAGUCCCGUACGGAACG,0.97
10,GUUCCGUUGGCGUAAUGGUAACGCGUCUCCCUCCUAAGGAGGAGACUGCAGGUUCGAGUCCCGUACGGAACG,0.842
11,GUUCCGUUGGCGUAAUGGUAACGCGUCUCCCUCCUAAGGAGUAGACUGCGGGUUUGAGUCCCGUACGGCACG,0.511
12,GUUCCGUUGGCGUAAUGGUAACGCGUCUCCCUCCUAAGGAGGACACUGCGGGUUCGAGUGCCGUACGGAACG,0.606
13,GUUCCGUUGGCGUAAUGGUAACGCGUCUCCCUCCUAAGGAGCAGACUACAGGUUCGAGUCGCGUACGGAACG,0.553
14,GUUCCGUUGGCGUAAUGGUAACGCGUCUCCCUCCUAAGGAGUGGACUCCGGGAUCGAGUCCCGUACGGACCG,0.525
15,GUUCCGUUGGCGUAAUGGUAACGCGUCUCCCUCCUAAGGAGCAGACUGCGGGUUCGAGUCCUGUACGGAACG,0.829
16,GUUCCGUUGGCGUAAUGGUAACGCGUCUCCCUCCUAAGGAGCAGACUGCGGGUUCGAGUCCAGUACGGAACG,0.719
17,GUUCCGUUGGCGUAAUGGUAACGCGUCUCCCUCCUAAGGAGUGGACUGCGGGUUCGAGUCCCGUACAGAACG,0.574
18,GUUCCGUUGGCGUAAUGGUAACGCGUCUCCCUCCUAAGGAGGAGAUUGCGGGUUCGCGUCCCGUACGGAACG,≤ 0.5
19,GUUCCGUUGGCGUAAUGGUAACGCGUCUCCCUCCUAAGGAGGAGAUUGCGGGUUCGAGUCCCGUCCGGAACG,0.665
20,GUUCCGUUGGCGUAAUGGUAACGCGUCUCCCUCCUAAGGAGGAGACGGCGGGUUCGAGUCCCGUACGUAACG,≤ 0.5
21,GUUCCGUUGGCGUAAUGGUAACGCGUCUCCCUCCUAAGGAGCAGACUGCGGGUUCGAGUCGCGUUCGGAACG,0.539
22,GUUCCGUUGGCGUAAUGGUAACGCGUCUCCCUCCUAAGGAGCAGACUGCGGGUUCGUGUCCCGUAUGGAACG,≤ 0.5
23,GUUCCGUUGGCGUAAUGGUAACGCGUCUCCCUCCUAAGGAGCAGACCGCGGGUUCGACUCCCGUACGGAACG,0.644
24,GUUCCGUUGGCGUAAUGGUAACGCGUCUCCCUCCUAAGGAGGAGACUGCGGGUUCGCGUCCCGUACGGAACG,0.7
25,GUUCCGUUGGCGUAAUGGUAACGCGUCUCCCUCCUAAGGAGGAGACGGCCGGUUCGAGUCCCGUACGGAACG,0.608

row,Variant,yeast fitness
1,GUUCCGUUGGCGUAAUGGUAACGCGUCUCCCUCCUAAGGAGCAGCCUACGGGUUCGAGUCCCGUGCGGAACG,0.671
2,GUUCCGUUGGCGUAAUGGUAACGCGUCUCCCUCCUAAGGAGGAGACUGCGGGUUCGAGUCCAGUAUGGAACG,0.614
3,GUUCCGUUGGCGUAAUGGUAACGCGUCUCCCUCCUAAGGAGGAGACUGCGGGUUCUAGUCCCGUACGGAACG,0.565
4,GUUCCGUUGGCGUAAUGGUAACGCGUCUCCCUCCUAAGGACAAGACUGCGGCUUCGAGUCCCGUUCGGAACG,≤ 0.5
5,GUUCCGUUGGCGUAAUGGUAACGCGUCUCCCUCCUAAGGAGGUGAUUGCGGGUUCGAGUCCUGUACGGAACG,0.551
6,GUUCCGUUGGCGUAAUGGUAACGCGUCUCCCUCCUAAGGACAAGACUGCGGGUUCCAGUCCCGUACGGAACG,0.557
7,GUUCCGUUGGCGUAAUGGUAACGCGUCUCCCUCCUAAGGAGGAGACUGGGGGUUCGAGUCGCGUACGGAACG,≤ 0.5
8,GUUCCGUUGGCGUAAUGGUAACGCGUCUCCCUCCUAAGGAGUGGACUCCGGGAUCGAGUCCCGUACGGCACG,0.589
9,GUUCCGUUGGCGUAAUGGUAACGCGUCUCCCUCCUAAGGAGGAGCCUCCGGGUUCGAGUCCCGUACGGAACG,≤ 0.5
10,GUUCCGUUGGCGUAAUGGUAACGCGUCUCCCUCCUAAGGACAAGACUGCGGGUUCGAGUCCCCUUCGGAACG,≤ 0.5
11,GUUCCGUUGGCGUAAUGGUAACGCGUCUCCCUCCUAAGGAGCAGACUGCGGGUUCGAAUCCCGUACGGAACG,0.951
12,GUUCCGUUGGCGUAAUGGUAACGCGUCUCCCUCCUAAGGACAAGACUGCGGGUUCGAGUCGCGUACGGAACG,0.793
13,GUUCCGUUGGCGUAAUGGUAACGCGUCUCCCUCCUAAGGAGUAGACUGUGGGUUCGAGUCCCGUACGGAACG,0.975
14,GUUCCGUUGGCGUAAUGGUAACGCGUCUCCCUCCUAAGGAGCAGACUGCGGGUACGAGUCCCGUACGGAACG,0.567
15,GUUCCGUUGGCGUAAUGGUAACGCGUCUCCCUCCUAAGGAGCAGACUGCGGGUCCGAGUCCCGUACGGAACG,0.796
16,GUUCCGUUGGCGUAAUGGUAACGCGUCUCCCUCCUAAGGAGCAGACUGCGGGUUCGAGACCCGUACGGUACG,0.528
17,GUUCCGUUGGCGUAAUGGUAACGCGUCUCCCUCCUAAGGAGUAGACUGCGGGUUCGUGUCCCGUACGGAACG,0.682
18,GUUCCGUUGGCGUAAUGGUAACGCGUCUCCCUCCUAAGGAGGAGACUGCGGGUUUGAGUCCCGUACGGAACG,0.688
19,GUUCCGUUGGCGUAAUGGUAACGCGUCUCCCUCCUAAGGAGGAGACUGCGGGUUCGAGUCCCAUACGGAACG,0.684
20,GUUCCGUUGGCGUAAUGGUAACGCGUCUCCCUCCUAAGGAGUCGACUGCGGGUUCGAGUCCCGUACGGAACG,0.994
21,GUUCCGUUGGCGUAAUGGUAACGCGUCUCCCUCCUAAGGAGUAGACUGCGGGUUCGAGUUCCGUACGGAGCG,0.703
22,GUUCCGUUGGCGUAAUGGUAACGCGUCUCCCUCCUAAGGAGCAGACUGCAGGUUCGAGUCGCGUACGGAACG,0.793
23,GUUCCGUUGGCGUAAUGGUAACGCGUCUCCCUCCUAAGGAGGAGACUGCGGGUUCGUGUCCCGUACCGAACG,≤ 0.5
24,GUUCCGUUGGCGUAAUGGUAACGCGUCUCCCUCCUAAGGAGUAGACUGCGGGUUCGAGUCGCGUCGGGAACG,0.89
25,GUUCCGUUGGCGUAAUGGUAACGCGUCUCCCUCCUAAGGAGUAGUCUGCGGGUUCGAGUCCCGUACGGUACG,0.707
